Data on 4 molecules can be found in paper PMC5593162 (Clinical and Translational Science, 2017).

Like-named read-outs stand apart in the source and are kept apart here.

The format of series [1] is in vivo, healthy adult subjects (human). The method, boiled down: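 Open-label, fixed-sequence, three periods, ≥10-day washouts, overnight-fasted. Single oral inhibitor FDC (50 mg/100 mg) given alone, after H2-antagonist 20 mg orally ~10 h and 2 h before, or ~2 h after PPI 40 mg on day 5 of 5 daily doses. Plasma sampled predose to 96 h; LC-MS/MS. Noncompartmental; t½ = ln2/λz; GMRs via mixed-effects model on log values.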

The conditions of series [2]: ref previous studies; cited from earlier work.
The conditions of series [3]: cited from earlier work.

Turning to `COC(=O)N[C@H](C(=O)N1CCC[C@H]1c1nc(-c2ccc3c(c2)O[C@@H](c2ccccc2)n2c-3cc3cc(-c4c[nH]c([C@@H]5CCCN5C(=O)[C@@H](NC(=O)OC)C(C)C)n4)ccc32)c[nH]1)C(C)C` [EBR, elbasvir], the “tmax, median” value in series [1] (EBR in plasma, EBR/GZR FDC + FAM 20 mg given 10 h and 2 h before) turned out to be 3.50 h. Further, the “C24 GMR” value in series [1] (EBR, EBR/GZR FDC + FAM / EBR/GZR FDC) amounted to 1.03. In addition, the “C24 GMR” value in series [1] (EBR, EBR/GZR FDC + PAN / EBR/GZR FDC) is 1.03. In series [1] (human, plasma, po, 100 mg), the Tmax was found to be 3.5 h and the half-life was 19.3 h. Besides, in series [2], the “apparent terminal half-life (t½)” value is ~20 h and the “time to maximum drug concentration (tmax)” value is 2 to 4 h.
Consider `C=C[C@@H]1C[C@]1(NC(=O)[C@@H]1C[C@@H]2CN1C(=O)[C@H](C(C)(C)C)NC(=O)O[C@@H]1C[C@H]1CCCCCc1nc3ccc(OC)cc3nc1O2)C(=O)NS(=O)(=O)C1CC1` [GZR, grazoprevir], for which the “C24 GMR” value in series [1] (GZR, EBR/GZR FDC + FAM / EBR/GZR FDC) was 1.12. In series [1] (GZR, EBR/GZR FDC + PAN / EBR/GZR FDC), the “C24 GMR” value is on record as 1.17. The molecule further showed a half-life in series [1] (human, plasma, po, 100 mg) of 33.8 h. For the same molecule, in series [2], the “apparent terminal half-life (t½)” value was ~20 h and the “time to maximum drug concentration (tmax)” value was 2 to 4 h.
As to `COC(=O)N[C@H](C(=O)N1CC2(CC2)C[C@H]1c1ncc(-c2ccc3c(c2)C(F)(F)c2cc(-c4ccc5nc([C@@H]6[C@H]7CC[C@H](C7)N6C(=O)[C@@H](NC(=O)OC)C(C)C)[nH]c5c4)ccc2-3)[nH]1)C(C)C` [ledipasvir], the “solubility versus stomach pH” value in series [3] is listed as “decrease as stomach pH increases”.
Turning to `COC[C@H]1C[C@@H](c2ncc(-c3ccc4c(c3)COc3cc5c(ccc6nc([C@@H]7CC[C@H](C)N7C(=O)[C@@H](NC(=O)OC)C(C)C)[nH]c65)cc3-4)[nH]2)N(C(=O)[C@H](NC(=O)OC)c2ccccc2)C1` [velpatasvir], the “solubility versus stomach pH” value in series [3] is given as “decrease as stomach pH increases”.
